Measurements: ChEMBL document CHEMBL4689842, “EUbOPEN Chemogenomics Library wave 1” (2021)
“And” between values parts separate entries of the source, which are not always exact repeats. Equal values may be shown once.

Tested on: HEK-293T
Test: Multiplex assay against HEK293T;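 as to Population Tubulin-Different-Phenotype (%): share of the cells with healthy nuclei that show this phenotype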
Assay type: toxicity, cell-based
Conditions: human
In short: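 On a CQ1 microscope at 37°C and 5% CO2, live cells were imaged after compound addition. They had been stained at seeding with Hoechst33342, BioTracker Green Microtubule Cytoskeleton Dye, MitoTracker Red and Annexin V Alexa Fluor 680. CellPathfinder machine-learning gating assigned cells to Hoechst high-intensity objects or normal cells, normal cells to healthy, pyknosed or fragmented nuclei, and pyknosed cells to mitotic or apoptotic. Tubulin, mitochondrial-mass and membrane-permeability phenotypes are per cents of healthy-nucleus cells.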

[1] = 12 h, 1 µM, compound concentration 1 uM, replicate 1
[2] = 12 h, 1 µM, compound concentration 1 uM, replicate 2
[3] = 12 h, 10 µM, compound concentration 10 uM, replicate 1
[4] = 12 h, 10 µM, compound concentration 10 uM, replicate 2
[5] = 24 h, 1 µM, compound concentration 1 uM, replicate 1
[6] = 24 h, 1 µM, compound concentration 1 uM, replicate 2
[7] = 24 h, 10 µM, compound concentration 10 uM, replicate 1
[8] = 24 h, 10 µM, compound concentration 10 uM, replicate 2
[9] = 48 h, 1 µM, compound concentration 1 uM, replicate 1
[10] = 48 h, 1 µM, compound concentration 1 uM, replicate 2
[11] = 48 h, 10 µM, compound concentration 10 uM, replicate 1
[12] = 48 h, 10 µM, compound concentration 10 uM, replicate 2

CN1CCC[C@@H]1CCO[C@](C)(c1ccccc1)c1ccc(Cl)cc1.O=C(O)/C=C/C(=O)O [CLEMASTINE FUMARATE]
Population Apoptotic (%) [1]: 56%
Population Fragmented Nuclei (%) [1]: 10%
Population Healthy Nuclei (%) [1]: 23%
Population Hoechst High Intensity Objects (%) [1]: 9%
Population Membrane Permeable-Phenotype (%) [1]: 5%
Population Mitochondria Different-Phenotype (%) [1]: 96%
Population Mitotic Cells (%) [1]: 43%
Population Normal (%) [1]: 90%
Population Pyknosed Nuclei (%) [1]: 65%
Population Tubulin-Different-Phenotype (%) [1]: 78%
Total Cell Count [1]: 278
Population Apoptotic (%) [2]: 25%
Population Fragmented Nuclei (%) [2]: 4%
Population Healthy Nuclei (%) [2]: 32%
Population Hoechst High Intensity Objects (%) [2]: 3%
Population Membrane Permeable-Phenotype (%) [2]: 13%
Population Mitochondria Different-Phenotype (%) [2]: 48%
Population Mitotic Cells (%) [2]: 75%
Population Normal (%) [2]: 96%
Population Pyknosed Nuclei (%) [2]: 62%
Population Tubulin-Different-Phenotype (%) [2]: 52%
Total Cell Count [2]: 217
Population Apoptotic (%) [3]: 92%
Population Fragmented Nuclei (%) [3]: 14%
Population Healthy Nuclei (%) [3]: 17%
Population Hoechst High Intensity Objects (%) [3]: 18%
Population Membrane Permeable-Phenotype (%) [3]: 6%
Population Mitochondria Different-Phenotype (%) [3]: 100%
Population Mitotic Cells (%) [3]: 7%
Population Normal (%) [3]: 81%
Population Pyknosed Nuclei (%) [3]: 67%
Population Tubulin-Different-Phenotype (%) [3]: 93%
Total Cell Count [3]: 209
Population Apoptotic (%) [4]: 85%
Population Fragmented Nuclei (%) [4]: 6%
Population Healthy Nuclei (%) [4]: 15%
Population Hoechst High Intensity Objects (%) [4]: 6%
Population Membrane Permeable-Phenotype (%) [4]: 4%
Population Mitochondria Different-Phenotype (%) [4]: 96%
Population Mitotic Cells (%) [4]: 14%
Population Normal (%) [4]: 93%
Population Pyknosed Nuclei (%) [4]: 78%
Population Tubulin-Different-Phenotype (%) [4]: 92%
Total Cell Count [4]: 172
Population Apoptotic (%) [5]: 59%
Population Fragmented Nuclei (%) [5]: 12%
Population Healthy Nuclei (%) [5]: 18%
Population Hoechst High Intensity Objects (%) [5]: 21%
Population Membrane Permeable-Phenotype (%) [5]: 0%
Population Mitochondria Different-Phenotype (%) [5]: 95%
Population Mitotic Cells (%) [5]: 40%
Population Normal (%) [5]: 78%
Population Pyknosed Nuclei (%) [5]: 68%
Population Tubulin-Different-Phenotype (%) [5]: 63%
Total Cell Count [5]: 274
Population Apoptotic (%) [6]: 42%
Population Fragmented Nuclei (%) [6]: 7%
Population Healthy Nuclei (%) [6]: 60%
Population Hoechst High Intensity Objects (%) [6]: 1%
Population Membrane Permeable-Phenotype (%) [6]: 4%
Population Mitochondria Different-Phenotype (%) [6]: 56%
Population Mitotic Cells (%) [6]: 57%
Population Normal (%) [6]: 98%
Population Pyknosed Nuclei (%) [6]: 32%
Population Tubulin-Different-Phenotype (%) [6]: 60%
Total Cell Count [6]: 273
Population Fragmented Nuclei (%) [7]: 15%
Population Healthy Nuclei (%) [7]: 11%
Population Hoechst High Intensity Objects (%) [7]: 23%
Population Membrane Permeable-Phenotype (%) [7]: 0%
Population Mitochondria Different-Phenotype (%) [7]: 100%
Population Normal (%) [7]: 76%
Population Pyknosed Nuclei (%) [7]: 72%
Population Tubulin-Different-Phenotype (%) [7]: 94%
Total Cell Count [7]: 211
Population Apoptotic (%) [8]: 92%
Population Fragmented Nuclei (%) [8]: 4%
Population Healthy Nuclei (%) [8]: 20%
Population Hoechst High Intensity Objects (%) [8]: 6%
Population Membrane Permeable-Phenotype (%) [8]: 6%
Population Mitochondria Different-Phenotype (%) [8]: 93%
Population Mitotic Cells (%) [8]: 7%
Population Normal (%) [8]: 93%
Population Pyknosed Nuclei (%) [8]: 74%
Population Tubulin-Different-Phenotype (%) [8]: 93%
Total Cell Count [8]: 159
Population Apoptotic (%) [9]: 66%
Population Fragmented Nuclei (%) [9]: 21%
Population Healthy Nuclei (%) [9]: 11%
Population Hoechst High Intensity Objects (%) [9]: 23%
Population Membrane Permeable-Phenotype (%) [9]: 4%
Population Mitochondria Different-Phenotype (%) [9]: 88%
Population Mitotic Cells (%) [9]: 33%
Population Normal (%) [9]: 76%
Population Pyknosed Nuclei (%) [9]: 66%
Population Tubulin-Different-Phenotype (%) [9]: 72%
Total Cell Count [9]: 276
Population Apoptotic (%) [10]: 21%
Population Fragmented Nuclei (%) [10]: 4%
Population Healthy Nuclei (%) [10]: 81%
Population Hoechst High Intensity Objects (%) [10]: 1%
Population Membrane Permeable-Phenotype (%) [10]: 5%
Population Mitochondria Different-Phenotype (%) [10]: 29%
Population Mitotic Cells (%) [10]: 78%
Population Normal (%) [10]: 98%
Population Pyknosed Nuclei (%) [10]: 13%
Population Tubulin-Different-Phenotype (%) [10]: 60%
Total Cell Count [10]: 406
Population Apoptotic (%) [11]: 86%
Population Fragmented Nuclei (%) [11]: 24%
Population Healthy Nuclei (%) [11]: 1%
Population Hoechst High Intensity Objects (%) [11]: 23%
Population Membrane Permeable-Phenotype (%) [11]: 0%
Population Mitochondria Different-Phenotype (%) [11]: 100%
Population Mitotic Cells (%) [11]: 13%
Population Normal (%) [11]: 76%
Population Pyknosed Nuclei (%) [11]: 73%
Population Tubulin-Different-Phenotype (%) [11]: 66%
Total Cell Count [11]: 230
Population Apoptotic (%) [12]: 97%
Population Fragmented Nuclei (%) [12]: 14%
Population Healthy Nuclei (%) [12]: 15%
Population Hoechst High Intensity Objects (%) [12]: 8%
Population Membrane Permeable-Phenotype (%) [12]: 8%
Population Mitochondria Different-Phenotype (%) [12]: 83%
Population Mitotic Cells (%) [12]: 2%
Population Normal (%) [12]: 91%
Population Pyknosed Nuclei (%) [12]: 69%
Population Tubulin-Different-Phenotype (%) [12]: 75%
Total Cell Count [12]: 168

C=CC(=O)Nc1cc2c(Nc3ccc(F)c(Cl)c3)ncnc2cc1OCCCN1CCOCC1.Cl.Cl [CANERTINIB DIHYDROCHLORIDE]
Population Apoptotic (%) [1]: 70%
Population Fragmented Nuclei (%) [1]: 22%
Population Healthy Nuclei (%) [1]: 35%
Population Hoechst High Intensity Objects (%) [1]: 22%
Population Membrane Permeable-Phenotype (%) [1]: 24%
Population Mitochondria Different-Phenotype (%) [1]: 76%
Population Mitotic Cells (%) [1]: 29%
Population Normal (%) [1]: 77%
Population Pyknosed Nuclei (%) [1]: 41%
Population Tubulin-Different-Phenotype (%) [1]: 82%
Total Cell Count [1]: 582
Population Apoptotic (%) [2]: 47%
Population Fragmented Nuclei (%) [2]: 4%
Population Healthy Nuclei (%) [2]: 80%
Population Hoechst High Intensity Objects (%) [2]: 7%
Population Membrane Permeable-Phenotype (%) [2]: 17%
Population Mitochondria Different-Phenotype (%) [2]: 92%
Population Mitotic Cells (%) [2]: 52%
Population Normal (%) [2]: 92%
Population Pyknosed Nuclei (%) [2]: 14%
Population Tubulin-Different-Phenotype (%) [2]: 97%
Total Cell Count [2]: 863
Population Apoptotic (%) [3]: 28%
Population Fragmented Nuclei (%) [3]: 14%
Population Healthy Nuclei (%) [3]: 60%
Population Hoechst High Intensity Objects (%) [3]: 13%
Population Membrane Permeable-Phenotype (%) [3]: 3%
Population Mitochondria Different-Phenotype (%) [3]: 12%
Population Mitotic Cells (%) [3]: 71%
Population Normal (%) [3]: 86%
Population Pyknosed Nuclei (%) [3]: 24%
Population Tubulin-Different-Phenotype (%) [3]: 12%
Total Cell Count [3]: 583
Population Apoptotic (%) [4]: 8%
Population Fragmented Nuclei (%) [4]: 6%
Population Healthy Nuclei (%) [4]: 88%
Population Hoechst High Intensity Objects (%) [4]: 3%
Population Membrane Permeable-Phenotype (%) [4]: 2%
Population Mitochondria Different-Phenotype (%) [4]: 16%
Population Mitotic Cells (%) [4]: 91%
Population Normal (%) [4]: 96%
Population Pyknosed Nuclei (%) [4]: 5%
Population Tubulin-Different-Phenotype (%) [4]: 16%
Total Cell Count [4]: 1567
Population Apoptotic (%) [5]: 79%
Population Fragmented Nuclei (%) [5]: 21%
Population Healthy Nuclei (%) [5]: 37%
Population Hoechst High Intensity Objects (%) [5]: 24%
Population Membrane Permeable-Phenotype (%) [5]: 8%
Population Mitochondria Different-Phenotype (%) [5]: 69%
Population Mitotic Cells (%) [5]: 20%
Population Normal (%) [5]: 75%
Population Pyknosed Nuclei (%) [5]: 40%
Population Tubulin-Different-Phenotype (%) [5]: 56%
Total Cell Count [5]: 612
Population Apoptotic (%) [6]: 29%
Population Fragmented Nuclei (%) [6]: 5%
Population Healthy Nuclei (%) [6]: 80%
Population Hoechst High Intensity Objects (%) [6]: 10%
Population Membrane Permeable-Phenotype (%) [6]: 4%
Population Mitochondria Different-Phenotype (%) [6]: 67%
Population Mitotic Cells (%) [6]: 70%
Population Normal (%) [6]: 89%
Population Pyknosed Nuclei (%) [6]: 13%
Population Tubulin-Different-Phenotype (%) [6]: 54%
Total Cell Count [6]: 910
Population Apoptotic (%) [7]: 21%
Population Fragmented Nuclei (%) [7]: 14%
Population Healthy Nuclei (%) [7]: 75%
Population Hoechst High Intensity Objects (%) [7]: 9%
Population Membrane Permeable-Phenotype (%) [7]: 6%
Population Mitochondria Different-Phenotype (%) [7]: 7%
Population Mitotic Cells (%) [7]: 78%
Population Normal (%) [7]: 90%
Population Pyknosed Nuclei (%) [7]: 9%
Population Tubulin-Different-Phenotype (%) [7]: 12%
Total Cell Count [7]: 665
Population Apoptotic (%) [8]: 10%
Population Fragmented Nuclei (%) [8]: 24%
Population Healthy Nuclei (%) [8]: 73%
Population Hoechst High Intensity Objects (%) [8]: 2%
Population Membrane Permeable-Phenotype (%) [8]: 3%
Population Mitochondria Different-Phenotype (%) [8]: 3%
Population Mitotic Cells (%) [8]: 89%
Population Normal (%) [8]: 97%
Population Pyknosed Nuclei (%) [8]: 2%
Population Tubulin-Different-Phenotype (%) [8]: 8%
Total Cell Count [8]: 2738

COc1ccc(Oc2cc(NCCC(F)(F)F)c3ncc(-c4ccc(C(=O)NC5CC5)c(C)c4)n3n2)c(F)c1F [BAY-1217389]
Population Apoptotic (%) [3]: 50% and 20%
Population Fragmented Nuclei (%) [3]: 25% and 12%
Population Healthy Nuclei (%) [3]: 28% and 63%
Population Hoechst High Intensity Objects (%) [3]: 20% and 13%
Population Membrane Permeable-Phenotype (%) [3]: 17% and 25%
Population Mitotic Cells (%) [3]: 49% and 79%
Population Normal (%) [3]: 79% and 86%
Population Pyknosed Nuclei (%) [3]: 46% and 23%
Population Tubulin-Different-Phenotype (%) [3]: 79% and 68%
Total Cell Count [3]: 607 and 639
Population Apoptotic (%) [4]: 21% and 43%
Population Fragmented Nuclei (%) [4]: 5% and 2%
Population Healthy Nuclei (%) [4]: 89% and 86%
Population Hoechst High Intensity Objects (%) [4]: 2% and 5%
Population Mitotic Cells (%) [4]: 78% and 56%
Population Normal (%) [4]: 97% and 94%
Population Pyknosed Nuclei (%) [4]: 5% and 11%
Population Tubulin-Different-Phenotype (%) [4]: 87% and 95%
Total Cell Count [4]: 1266 and 966
Population Apoptotic (%) [7]: 53% and 25%
Population Fragmented Nuclei (%) [7]: 25% and 9%
Population Healthy Nuclei (%) [7]: 46% and 80%
Population Hoechst High Intensity Objects (%) [7]: 18% and 7%
Population Membrane Permeable-Phenotype (%) [7]: 9% and 24%
Population Mitotic Cells (%) [7]: 46% and 74%
Population Normal (%) [7]: 81% and 92%
Population Tubulin-Different-Phenotype (%) [7]: 84%
Total Cell Count [7]: 575 and 704
Population Fragmented Nuclei (%) [8]: 10% and 4%
Population Healthy Nuclei (%) [8]: 87% and 88%
Population Hoechst High Intensity Objects (%) [8]: 3% and 6%
Population Mitotic Cells (%) [8]: 94% and 68%
Population Normal (%) [8]: 96% and 93%
Population Tubulin-Different-Phenotype (%) [8]: 91% and 95%
Total Cell Count [8]: 1717 and 1126
